Laboratory results: ChEMBL document CHEMBL3758148, “4-Phenylpyridin-2-one Derivatives: A Novel Class of Positive Allosteric Modulator of the M1 Muscarinic Acetylcholine Receptor” (J Med Chem, 2016)

Columns and labels:
[1] = molecular target: T1, Muscarinic acetylcholine receptor M1 (Homo sapiens) (UniProt P11229); assay: Displacement of [3H]NMS from human muscarinic M1 receptor expressed in CHO Flp-In cells after 1 hr by microbeta liquid scintillation counting-based radioligand binding assay; format: cell-based
T1 sequence (whole entry): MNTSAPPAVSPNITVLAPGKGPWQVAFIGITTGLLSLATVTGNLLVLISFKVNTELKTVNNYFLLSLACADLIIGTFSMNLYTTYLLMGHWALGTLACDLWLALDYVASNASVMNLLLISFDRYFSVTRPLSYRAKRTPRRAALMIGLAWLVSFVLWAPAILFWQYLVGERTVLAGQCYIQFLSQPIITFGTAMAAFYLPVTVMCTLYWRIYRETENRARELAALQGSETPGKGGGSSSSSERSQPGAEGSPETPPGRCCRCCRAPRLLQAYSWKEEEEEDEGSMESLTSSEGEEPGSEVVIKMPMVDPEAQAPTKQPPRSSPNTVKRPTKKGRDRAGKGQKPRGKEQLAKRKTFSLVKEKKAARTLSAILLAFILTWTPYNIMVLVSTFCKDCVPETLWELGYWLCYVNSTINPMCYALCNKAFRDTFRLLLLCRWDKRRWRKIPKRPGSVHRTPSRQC
Procedure, shortened: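 Intact adherent Flp-In CHO cells expressing hM1 (10⁴ cells/well), incubated with 0.2 nM [3H]NMS, varying ACh and modulator in HEPES-buffered saline pH 7.4 for 1 h at 37 °C. Washed with ice-cold 0.9% NaCl, then scintillation counted. Fitted to an allosteric ternary complex model with [3H]NMS KA 0.2 nM. Mean ± SEM, ≥3 experiments in duplicate.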

[2] = molecular target: T1, Muscarinic acetylcholine receptor M1 (Homo sapiens); assay: Positive allosteric modulation of human muscarinic M1 receptor expressed in CHO Flp-In cells assessed as functional cooperativity with acetylcholine measured as IP1 accumulation after 1 hr by HTRF method; format: cell-based
Procedure, shortened: (§1)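 Suspended Flp-In CHO cells stably expressing hM1, stimulated at 10⁶ cells/ml in HEPES buffer with 50 mM LiCl, pH 7.4, using increasing ACh with or without increasing modulator, 1 h at 37 °C, 5% CO2. IP1 read by HTRF (665/590 nm ratio). Curves fitted globally to the operational model of allosterism, with KB fixed from binding. Mean ± SEM, ≥3 experiments in duplicate.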

[3] = molecular target: T1, Muscarinic acetylcholine receptor M1 (Homo sapiens); assay: Allosteric agonist activity at human muscarinic M1 receptor expressed in CHO Flp-In cells assessed as intrinsic activity measured as IP1 accumulation after 1 hr by HTRF method; format: functional, cell-based; procedure, shortened: as §1

Row | SMILES | Kb [1] [µM] | pKb [1] | log(activity) [2] | Intrinsic activity [3] | log(IA) [3]
1 | Cn1cc(-c2ccc(CNc3ccccc3-c3ccn([C@H]4CCCC[C@@H]4O)c(=O)c3)cc2)cn1 (racemic) | 66 | 4.18 | 1.44 | 0.44 | -0.36
2 | Cn1cc(-c2ccc(COc3c(F)ccc(F)c3-c3ccn([C@H]4CCCC[C@@H]4O)c(=O)c3)cc2)cn1 (racemic) | 42 | 4.38 | -0.41 | 1.34 | 0.13
3 | Cn1cc(-c2ccc(COc3ccccc3-c3cc(=O)n([C@H]4CCCC[C@@H]4O)cn3)cc2)cn1 (racemic) | 13 | 4.88 | 2.75 | 2.51 | 0.4
4 | Cn1cc(-c2ccc(COc3ccccc3-c3ccn([C@H]4CCCC[C@@H]4O)c(=O)c3)c(F)c2)cn1 (racemic) | 31 | 4.51 | 1.93 | 0.43 | -0.37
5 | Cn1cc(-c2ccc(COc3ccccc3-c3ccn([C@H]4CCCC[C@@H]4O)c(=O)c3)cn2)cn1 (racemic) | 32 | 4.5 | 2.15 | – | -3
6 | O=c1cc(-c2ccccc2NCc2ccc(-c3cccnc3)cc2)ccn1[C@H]1CCCC[C@@H]1O (racemic) | 21 | 4.67 | 0.47 | 0.74 | -0.13
7 | O=c1cc(-c2ccccc2OCc2ccc(-c3cnn(C4CCCCC4)c3)cc2)ccn1[C@H]1CCCC[C@@H]1O (racemic) | 2 | 5.67 | 0.63 | 0.51 | -0.29

Second part, the compound after the results:

Row | Kb [1] [µM] | pKb [1] | log(activity) [2] | Intrinsic activity [3] | log(IA) [3] | SMILES
8 | 27 | 4.57 | 1.93 | 0.47 | -0.33 | CC(C)n1cc(-c2ccc(COc3ccccc3-c3ccn([C@H]4CCCC[C@@H]4O)c(=O)c3)cc2)cn1 (racemic)
9 | 14 | 4.86 | 0.75 | 0.5 | -0.3 | CCCCn1cc(-c2ccc(COc3ccccc3-c3ccn([C@H]4CCCC[C@@H]4O)c(=O)c3)cc2)cn1 (racemic)
10 | 23 | 4.64 | 1.78 | 0.3 | -0.52 | CCCn1cc(-c2ccc(COc3ccccc3-c3ccn([C@H]4CCCC[C@@H]4O)c(=O)c3)cc2)cn1 (racemic)
11 | 41 | 4.38 | 2.26 | 0.89 | -0.05 | CCn1cc(-c2ccc(COc3ccccc3-c3ccn([C@H]4CCCC[C@@H]4O)c(=O)c3)cc2)cn1 (racemic)
12 | 11 | 4.95 | 1.01 | 0.43 | -0.37 | O=c1cc(-c2ccccc2OCc2ccc(-c3ccncc3)cc2)ccn1[C@H]1CCCC[C@@H]1O (racemic)
13 | 28 | 4.56 | 0.68 | 1.1 | 0.04 | O=c1cc(-c2ccccc2OCc2ccc(-c3cn[nH]c3)cc2)ccn1[C@H]1CCCC[C@@H]1O (racemic)
14 | 35 | 4.45 | 1.34 | 0.16 | -0.8 | O=c1cc(-c2ccccc2OCc2ccc(-c3cncnc3)cc2)ccn1[C@H]1CCCC[C@@H]1O (racemic)
15 | 4 | 5.45 | 1.92 | 0.38 | -0.42 | O=c1cc(-c2ccccc2OCc2ccc(-c3cnn(C4CCCC4)c3)cc2)ccn1[C@H]1CCCC[C@@H]1O (racemic)
16 | 7 | 5.13 | 0.58 | – | -3 | O=c1cc(-c2ccccc2OCc2ccc(-c3cnn(CC4CC4)c3)cc2)ccn1[C@H]1CCCC[C@@H]1O (racemic)
17 | 37 | 4.43 | 2.49 | 0.77 | -0.11 | O=c1cc(-c2ccccc2OCc2ccc(-c3cnn(CCO)c3)cc2)ccn1[C@H]1CCCC[C@@H]1O (racemic)
